Test results published in ChEMBL document CHEMBL2158000 (Bioorg Med Chem Lett, 2012).

How the values were obtained:
[1] = target: T1, Amine oxidase [flavin-containing] A (Homo sapiens, UniProt P21397); assay: Inhibition of human recombinant MAOA using kynuramine as substrate assessed as formation of 4-hydroxyquinoline after 20 mins by fluorescence spectrophotometry
T1 sequence (P21397 whole entry): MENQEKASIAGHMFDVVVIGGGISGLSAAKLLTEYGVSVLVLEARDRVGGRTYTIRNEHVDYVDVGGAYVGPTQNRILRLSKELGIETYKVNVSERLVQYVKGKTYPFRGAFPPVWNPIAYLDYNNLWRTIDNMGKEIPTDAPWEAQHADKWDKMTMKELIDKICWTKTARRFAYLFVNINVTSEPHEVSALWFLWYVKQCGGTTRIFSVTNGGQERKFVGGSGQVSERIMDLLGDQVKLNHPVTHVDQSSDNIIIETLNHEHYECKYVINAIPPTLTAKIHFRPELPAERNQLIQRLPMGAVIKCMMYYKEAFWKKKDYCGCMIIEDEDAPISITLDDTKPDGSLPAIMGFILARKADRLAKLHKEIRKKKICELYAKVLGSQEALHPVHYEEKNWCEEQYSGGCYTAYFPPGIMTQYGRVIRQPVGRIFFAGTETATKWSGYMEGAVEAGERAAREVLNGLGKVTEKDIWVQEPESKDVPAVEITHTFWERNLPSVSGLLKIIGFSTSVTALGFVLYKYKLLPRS

[2] = target: T2, Amine oxidase [flavin-containing] B (Homo sapiens, UniProt P27338); assay: Inhibition of human recombinant MAOB using kynuramine as substrate assessed as formation of 4-hydroxyquinoline after 20 mins by fluorescence spectrophotometry
T2 sequence (P27338 whole entry): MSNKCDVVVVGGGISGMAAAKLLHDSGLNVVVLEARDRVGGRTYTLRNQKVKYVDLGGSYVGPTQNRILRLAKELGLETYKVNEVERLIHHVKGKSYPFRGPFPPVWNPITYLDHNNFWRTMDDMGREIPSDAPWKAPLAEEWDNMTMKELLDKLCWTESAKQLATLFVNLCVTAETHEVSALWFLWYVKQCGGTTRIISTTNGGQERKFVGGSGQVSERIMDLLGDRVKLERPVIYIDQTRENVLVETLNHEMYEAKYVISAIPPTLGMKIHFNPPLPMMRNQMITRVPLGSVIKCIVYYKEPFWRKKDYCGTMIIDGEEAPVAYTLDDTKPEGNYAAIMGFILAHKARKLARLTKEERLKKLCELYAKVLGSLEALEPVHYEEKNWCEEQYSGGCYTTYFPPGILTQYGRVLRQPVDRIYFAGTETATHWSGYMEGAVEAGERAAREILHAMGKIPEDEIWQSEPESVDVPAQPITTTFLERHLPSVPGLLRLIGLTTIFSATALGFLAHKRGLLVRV

Homo sapiens = species: Homo sapiens; assay: Selectivity index, ratio of IC50 for human recombinant MAOA to IC50 for human recombinant MAOB
[3] = target: T2, Amine oxidase [flavin-containing] B; assay: Reversible inhibition of human recombinant MAOB using kynuramine as substrate assessed as residual activity at 100 times IC50 preincubated for 30 mins followed by 100 fold dilution measured after 20 mins by fluorescence spectrophotometry relative to control
How it was run: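 MAO-B was preincubated with inhibitor at 10× and 100× IC50 for 30 min, then diluted to 0.1× and 1× IC50. Residual activity was measured by fluorometry of 4-hydroxyquinoline from kynuramine and expressed as % of control. Irreversible reference inhibitor was at 10× IC50, diluted to 0.1× IC50.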

**Q.** `O=C1NC(=O)c2cc(SC3CCCCC3)ccc21` was tested. Which IC50 [1] did it give?
**A.** 1030 nM

**Q.** And the IC50 [2]?
**A.** 179 nM

**Q.** And the Ratio IC50 (Homo sapiens)?
**A.** 5.8

**Q.** How did the Activity [3] turn out when `O=C1NC(=O)c2cc(SCc3ccccc3)ccc21` was run?
**A.** 28%

**Q.** What about the IC50 [1] of the same compound?
**A.** 1920 nM

**Q.** What about the IC50 [2] of the same compound?
**A.** 4.5 nM

**Q.** And the Ratio IC50 (Homo sapiens)?
**A.** 427

**Q.** What does the source list for `O=C1NC(=O)c2cc(SCc3ccc(Cl)cc3)ccc21`?
**A.** IC50 [1]: 506 nM; IC50 [2]: 5.6 nM; Ratio IC50 (Homo sapiens): 90

**Q.** For `O=C1NC(=O)c2cc(SCc3ccc(F)cc3)ccc21`, which IC50 [1] is on record?
**A.** 958 nM

**Q.** And the IC50 [2]?
**A.** 6.8 nM

**Q.** What about the Ratio IC50 (Homo sapiens) of the same compound?
**A.** 141

**Q.** With `O=C1NC(=O)c2cc(SCc3ccc(Br)cc3)ccc21` as the compound, how does the IC50 [1] read?
**A.** 273 nM

**Q.** What about the IC50 [2] of the same compound?
**A.** 7.4 nM

**Q.** What about the Ratio IC50 (Homo sapiens) of the same compound?
**A.** 37

**Q.** Which IC50 [1] does the source give for `O=C1NC(=O)c2cc(Sc3ccc(Cl)cc3)ccc21` here?
**A.** 1680 nM

**Q.** What about the IC50 [2] of the same compound?
**A.** 457 nM

**Q.** And the Ratio IC50 (Homo sapiens)?
**A.** 3.7

**Q.** Which IC50 [1] does the source give for `COc1ccc(CSc2ccc3c(c2)C(=O)NC3=O)cc1` here?
**A.** 1630 nM

**Q.** And the IC50 [2]?
**A.** 20 nM

**Q.** And the Ratio IC50 (Homo sapiens)?
**A.** 82

**Q.** Which results are given for `O=C1NC(=O)c2cc(Sc3ccc(Br)cc3)ccc21`?
**A.** IC50 [1]: 1010 nM; IC50 [2]: 364 nM; Ratio IC50 (Homo sapiens): 2.8

**Q.** With `O=C1NC(=O)c2cc(SCCc3ccccc3)ccc21` as the compound, how does the IC50 [1] read?
**A.** 2270 nM

**Q.** What about the IC50 [2] of the same compound?
**A.** 30 nM

**Q.** And the Ratio IC50 (Homo sapiens)?
**A.** 76

**Q.** How did the IC50 [1] turn out when `CC(C)CCSc1ccc2c(c1)C(=O)NC2=O` was run?
**A.** 380 nM

**Q.** And the IC50 [2]?
**A.** 15 nM

**Q.** What about the Ratio IC50 (Homo sapiens) of the same compound?
**A.** 26

**Q.** Which results are given for `O=C1NC(=O)c2cc(Sc3ccccc3)ccc21`?
**A.** IC50 [1]: 8030 nM; IC50 [2]: 986 nM; Ratio IC50 (Homo sapiens): 8.1
